Experimental data taken from ChEMBL document CHEMBL1147518, “Hydroxytriamides as potent gamma-secretase inhibitors” (Bioorg Med Chem Lett, 2004).

Each molecule was assayed against Gamma-secretase (assay: Inhibition of gamma-secretase activity in H4 human neuroglioma cells by measuring amyloid beta production; Inactive).
Type: cell-based
In short: (§1)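 H4 human neuroglioma cells expressing HPLAP-βAPP164SFAD, grown in high-glucose DMEM with 10% FBS, pen-strep, 2 mM glutamine and geneticin, plated in 96 wells; after attachment, medium swapped for Ultraculture containing compound (1% DMSO final), overnight incubation. Aβ1-40 in conditioned medium measured by sandwich ELISA (C-terminal Aβ40-specific capture, HRP N-terminal detection, TMB/phosphoric acid). Means of two experiments, 16 data points each.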
Molecule CCCCN(C)C(=O)[C@H](CC(=O)O)NC(=O)[C@H](CC(C)C)NC(=O)Cc1cc(F)cc(F)c1 has an IC50 of over 2500 nM. In the case of CCCCN(C)C(=O)[C@H](CC1CCCCC1)NC(=O)[C@@H]1CCCN1C(=O)Cc1cc(F)cc(F)c1, the IC50 is reported as over 2500 nM. CCCCN(C)C(=O)[C@H](CCCCN)NC(=O)[C@H](CC(C)C)NC(=O)Cc1cc(F)cc(F)c1 was tested, and the IC50 was over 2500 nM. In the case of CCCCN(C)C(=O)[C@H](CC1CCCCC1)NC(=O)[C@@H](CC(C)C)NC(=O)Cc1cc(F)cc(F)c1, the IC50 is reported as over 2500 nM.

What follows are molecules tested against Gamma-secretase (assay: Inhibition of gamma-secretase activity in H4 human neuroglioma cells by measuring amyloid beta production).
Type: cell-based
In short: as §1
CC(C)C[C@H](NC(=O)Cc1ccccc1)C(=O)N[C@@H](CC1CCCCC1)C(=O)N1CCCCC1 was tested, and the IC50 was 50 nM. Work on CCCCN(C)C(=O)[C@H](CC1CCCCC1)NC(=O)[C@H](CC(C)C)NC(=O)Cc1cccc(F)c1 yielded an IC50 of 20 nM. Work on CC(C)C[C@H](NC(=O)Cc1ccccc1)C(=O)N[C@@H](CC1CCCCC1)C(=O)N(C)Cc1ccccc1 yielded an IC50 of 39 nM. Work on CCCCN(C)C(=O)[C@H](CC1CCCCC1)NC(=O)[C@H](CC(C)C)NC(=O)Cc1ccc(N)cc1 yielded an IC50 of 1100 nM. CCCCN(C)C(=O)[C@H](CC1CCCCC1)NC(=O)[C@@H]1CCCCN1C(=O)[C@@H](O)c1ccccc1 was tested, and the IC50 was over 2500 nM. With CCCCNC(=O)[C@H](CC1CCCCC1)NC(=O)[C@H](CC(C)C)NC(=O)Cc1ccccc1 the IC50 was 240 nM. CC(C)CC[C@@H](O)[C@H](CC1CCCCC1)NC(=O)[C@H](CC(C)C)NC(=O)Cc1ccccc1 was tested, and the IC50 was 1200 nM. Work on CCCCN(CC)C(=O)[C@H](CC1CCCCC1)NC(=O)[C@H](CC(C)C)NC(=O)Cc1ccccc1 yielded an IC50 of 55 nM. With CCCCN(C)C(=O)[C@H](CC1CCCCC1)NC(=O)[C@H](Cc1ccccc1)NC(=O)Cc1cc(F)cc(F)c1 the IC50 was 2400 nM. CCCCN(C)C(=O)[C@H](CC1CCCCC1)NC(=O)[C@H](C)NC(=O)Cc1cc(F)cc(F)c1 was tested, and the IC50 was 32 nM. With CCCCN(C)C(=O)[C@H](CC1CCCCC1)NC(=O)[C@H](CC(C)C)NC(=O)Cc1cccc(C)c1 the IC50 was 454 nM. CCCCN(C)C(=O)[C@H](CC1CCCCC1)NC(=O)[C@H](CC(C)C)NC(=O)Cc1cccc(Cl)c1 was tested, and the IC50 was 52 nM. CON(C)C(=O)[C@H](CC1CCCCC1)NC(=O)[C@H](CC(C)C)NC(=O)Cc1ccccc1 gave an IC50 of 130 nM. For CCCCN(C)C(=O)[C@H](CC1CCCCC1)NC(=O)CNC(=O)Cc1cc(F)cc(F)c1, the IC50 was 300 nM. CCCCN(C)C(=O)[C@H](CC1CCCCC1)NC(=O)[C@H](CC(C)C)NC(=O)Cc1cccc(OC)c1 gave an IC50 of 480 nM. For CCCCN(C)C(=O)[C@H](CC1CCCCC1)NC(=O)[C@H](CC(C)C)NC(=O)[C@@](C)(OC)c1ccccc1, the IC50 was over 2500 nM. Molecule CC(C)C[C@H](NC(=O)Cc1ccc2ccccc2c1)C(=O)N[C@@H](CC1CCCCC1)[C@H](O)Cc1ccccc1C(=O)NC(C)(C)C has an IC50 of 4.7 nM. CCCCN(C)C(=O)[C@H](CC1CCCCC1)NC[C@H](CC(C)C)NC(=O)[C@@H](O)c1ccccc1 showed an IC50 of over 2500 nM. In the case of CCCCN(C)C(=O)[C@H](CC1CCCCC1)NC(=O)[C@H](CC(C)C)NC(=O)Cc1cc(C(F)(F)F)cc(C(F)(F)F)c1, the IC50 is reported as 408 nM. Work on CC(C)CNC(=O)[C@H](CC1CCCCC1)NC(=O)[C@H](CC(C)C)NC(=O)Cc1ccccc1 yielded an IC50 of 150 nM. CCCCN(C)C(=O)[C@H](CC1CCCCC1)NC(=O)[C@H](CC(C)C)NC(=O)Cc1cc(OC)cc(OC)c1 showed an IC50 of 800 nM. CCCCN(C)C(=O)[C@H](CC1CCCCC1)NC(=O)[C@H](CC(C)C)NC(=O)c1ccccc1 was tested, and the IC50 was 3200 nM. For CCCCN(C)C(=O)[C@H](CC1CCCCC1)NC(=O)[C@H](CC(C)C)NC(=O)Cc1ccccc1, the IC50 was 17 nM. For CCOC(=O)[C@H](CC1CCCCC1)NC(=O)[C@H](CC(C)C)NC(=O)Cc1ccccc1, the IC50 was 900 nM. CCCCN(C)C(=O)[C@@H](CC1CCCCC1)NC(=O)[C@H](CC(C)C)NC(=O)Cc1ccccc1 was tested, and the IC50 was 1000 nM. Work on CCCCN(C)C[C@H](CC1CCCCC1)NC(=O)[C@H](CC(C)C)NC(=O)Cc1ccccc1 yielded an IC50 of 1700 nM. In the case of CC(C)C[C@H](NC(=O)Cc1ccccc1)C(=O)N[C@@H](CC1CCCCC1)C(=O)N(C)C, the IC50 is reported as 102 nM. In the case of CCCCN(C)C(=O)[C@H](CC1CCCCC1)NC(=O)[C@H](CC(C)C)NC(=O)Cc1ccc(F)cc1, the IC50 is reported as 36 nM. Molecule CCCCN(C)C(=O)[C@H](CC1CCCCC1)NC(=O)[C@H](CC(C)C)NC(=O)Cc1ccccc1F has an IC50 of 280 nM. COC(=O)[C@H](CC1CCCCC1)NC(=O)[C@H](CC(C)C)NC(=O)Cc1ccccc1 showed an IC50 of 800 nM. CCCCN(C)C(=O)[C@H](CC1CCCCC1)NC(=O)[C@H](CC(C)C)NC(=O)CCc1ccccc1 was tested, and the IC50 was 160 nM. CCCCN(C)C(=O)[C@H](CC1CCCCC1)NC(=O)[C@H](CC(C)C)NC(=O)C(O)(O)c1ccccc1 was tested, and the IC50 was 1 nM. CCCCN(C)C(=O)[C@H](CC1CCCCC1)NC(=O)[C@H](CC(C)C)NC(=O)[C@@H](OC)c1ccccc1 showed an IC50 of 2000 nM. CCCCN(C)C(=O)[C@H](CC1CCCCC1)NC(=O)[C@H](CC(C)C)NC(=O)[C@H](O)c1ccccc1 gave an IC50 of 240 nM. For CCCCN(C)C(=O)[C@H](CC1CCCCC1)NC(=O)[C@H](CC(C)C)NC(=O)Cc1cccc(N)c1, the IC50 was over 2500 nM. CCCCN(C)C(=O)[C@H](CC1CCCCC1)NC(=O)[C@H](CC(C)C)NC(=O)/C=C/c1ccccc1 showed an IC50 of over 2600 nM. Molecule CCCCN(C)C(=O)[C@H](CC1CCCCC1)NC(=O)[C@H](CC(C)C)NC(=O)[C@](C)(OC)c1ccccc1 has an IC50 of over 2500 nM. In the case of CCCCN(C)C(=O)[C@@H]1Cc2ccccc2CN1C(=O)[C@H](CC(C)C)NC(=O)[C@@H](O)c1ccccc1, the IC50 is reported as 66 nM. With CCCCN(C)C(=O)[C@H](CC1CCCCC1)NC(=O)[C@H](CC(C)C)NC(=O)[C@](C)(O)c1ccccc1 the IC50 was over 2500 nM. Work on CC(C)CCC(=O)[C@H](CC1CCCCC1)NC(=O)[C@H](CC(C)C)NC(=O)Cc1ccccc1 yielded an IC50 of 300 nM. With CC(C)C[C@H](NC(=O)Cc1ccccc1)C(=O)N[C@@H](CC1CCCCC1)C(=O)N(C)CC(C)C the IC50 was 13 nM. CCCCN(C)C(=O)[C@H](CC1CCCCC1)NC(=O)[C@H](CC(C)C)NC(=O)[C@H](OC)c1ccccc1 was tested, and the IC50 was over 2500 nM.
